Experimental data reported in the RNAGym collection of RNA variant scans (doi:10.1002/anie.201605470).

B1: Osa-1-4 twister ribozyme (parent)
chain: CCGCCUAACACUGCCAAUGCCGGUCCCAAGCCCGGAUAAAAGUGGAGGGGGCGG

Variants of: B1
Experiment: self-cleavage, relative activity (ratio to wild type); higher = more cleavage; co-transcriptional
Summary of the method: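 A DNA template for a 54-nucleotide Oryza sativa twister ribozyme was synthesised with 97 % wild-type base and 1 % of each other base at the 48 positions downstream of the cleavage site. It was transcribed in vitro for 2 h at 37 °C, allowing co-transcriptional self-cleavage, then reverse-transcribed with a template-switching oligonucleotide, PCR-amplified and deep-sequenced. Cleavage status was scored from reads with or without upstream sequence. Relative activity is fraction cleaved normalised to wild type.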
For A38U U43A, the self-cleavage was 0.95. A38U U43C showed a self-cleavage of 0.39. A38U U43G gave a self-cleavage of 0.47. In the case of A39C, the self-cleavage is reported as 0.99. With A39C A7C the self-cleavage was 0.06. Variant A39C A7G has a self-cleavage of 0.12. Variant A39C A7U has a self-cleavage of 0.06. For A39C A8C, the self-cleavage was 0.09. A39C A8G showed a self-cleavage of 0.23. With A39C A8U the self-cleavage was 0.1. For A39C A40C, the self-cleavage was 0.1. A39C A40G gave a self-cleavage of 0.59. A39C A40U showed a self-cleavage of 0.85. A39C A41C showed a self-cleavage of 0.37. For A39C A41G, the self-cleavage was 0.23. For A39C A41U, the self-cleavage was 0.96. A39C A46C showed a self-cleavage of 0.04. With A39C A46G the self-cleavage was 0.05. In the case of A39C A46U, the self-cleavage is reported as 0.07. Variant A39C C9A has a self-cleavage of 0.28. Work on A39C C9G yielded a self-cleavage of 0.34. A39C C9U showed a self-cleavage of 0.55. A39C C11A showed a self-cleavage of 0.26. With A39C C11G the self-cleavage was 0.21. For A39C C11U, the self-cleavage was 0.74. A39C C14A showed a self-cleavage of 0.08. A39C C14G gave a self-cleavage of 0.05. Work on A39C C14U yielded a self-cleavage of 0.11. Variant A39C C15A has a self-cleavage of 0.23. Variant A39C C15G has a self-cleavage of 0.16. A39C C15U showed a self-cleavage of 0.57. Work on A39C C20A yielded a self-cleavage of 0.87. In the case of A39C C20G, the self-cleavage is reported as 0.1. A39C C20U gave a self-cleavage of 0.94. For A39C C21A, the self-cleavage was 0.22. For A39C C21G, the self-cleavage was 0.08. With A39C C21U the self-cleavage was 0.97. In the case of A39C C25A, the self-cleavage is reported as 0.06. A39C C25G gave a self-cleavage of 0.06. In the case of A39C C25U, the self-cleavage is reported as 0.33. In the case of A39C C26A, the self-cleavage is reported as 0.04. In the case of A39C C26G, the self-cleavage is reported as 0.07. In the case of A39C C26U, the self-cleavage is reported as 0.35. A39C C27A showed a self-cleavage of 0.11. In the case of A39C C27G, the self-cleavage is reported as 0.06. With A39C C27U the self-cleavage was 0.09. A39C C31A showed a self-cleavage of 0.04. In the case of A39C C31G, the self-cleavage is reported as 0.08. Variant A39C C31U has a self-cleavage of 0.53. Work on A39C C32A yielded a self-cleavage of 0.08. Work on A39C C32G yielded a self-cleavage of 0.1. Work on A39C C32U yielded a self-cleavage of 0.08. Variant A39C C33A has a self-cleavage of 0.06. Work on A39C C33G yielded a self-cleavage of 0.07. Variant A39C C33U has a self-cleavage of 0.38. Variant A39C C52A has a self-cleavage of 1. For A39C C52G, the self-cleavage was 0.96. Variant A39C C52U has a self-cleavage of 1.06. In the case of A39C G13A, the self-cleavage is reported as 0.06. A39C G13C showed a self-cleavage of 0.02. For A39C G13U, the self-cleavage was 0.03. For A39C G19A, the self-cleavage was 0.28. In the case of A39C G19C, the self-cleavage is reported as 0.06. A39C G19U showed a self-cleavage of 0.11. Variant A39C G22A has a self-cleavage of 0.78. With A39C G22C the self-cleavage was 0.05. For A39C G22U, the self-cleavage was 0.41. For A39C G23A, the self-cleavage was 0.12. With A39C G23C the self-cleavage was 0.04. Work on A39C G23U yielded a self-cleavage of 0.05. With A39C G30A the self-cleavage was 0.04. With A39C G30C the self-cleavage was 0.04. For A39C G30U, the self-cleavage was 0.03. With A39C G34A the self-cleavage was 0.63. In the case of A39C G34C, the self-cleavage is reported as 0.2. Variant A39C G34U has a self-cleavage of 0.42. Work on A39C G35A yielded a self-cleavage of 0.78. With A39C G35C the self-cleavage was 0.14. With A39C G35U the self-cleavage was 0.84. With A39C G42A the self-cleavage was 0.1. With A39C G42C the self-cleavage was 0.09. For A39C G42U, the self-cleavage was 0.05. In the case of A39C G44A, the self-cleavage is reported as 0.71. Variant A39C G44C has a self-cleavage of 0.93. A39C G44U showed a self-cleavage of 0.88. Variant A39C G45A has a self-cleavage of 0.08. Variant A39C G45C has a self-cleavage of 0.05. A39C G45U showed a self-cleavage of 0.06. Work on A39C G47A yielded a self-cleavage of 0.08. A39C G47C gave a self-cleavage of 0.06. Work on A39C G47U yielded a self-cleavage of 0.1. A39C G48A gave a self-cleavage of 0.06. For A39C G48C, the self-cleavage was 0.05. For A39C G48U, the self-cleavage was 0.05. A39C G49A gave a self-cleavage of 0.07. With A39C G49C the self-cleavage was 0.06. A39C G49U gave a self-cleavage of 0.06. In the case of A39C G50A, the self-cleavage is reported as 0.64. A39C G50C showed a self-cleavage of 0.67. Variant A39C G50U has a self-cleavage of 1. A39C G51A gave a self-cleavage of 0.53. Work on A39C G51C yielded a self-cleavage of 0.05. Work on A39C G51U yielded a self-cleavage of 0.21. Variant A39C G53A has a self-cleavage of 0.37. With A39C G53C the self-cleavage was 0.06. Work on A39C G53U yielded a self-cleavage of 0.12. Variant A39C G54A has a self-cleavage of 0.62. A39C G54C showed a self-cleavage of 0.6. With A39C G54U the self-cleavage was 0.65. Work on A39C U12A yielded a self-cleavage of 0.44. A39C U12C showed a self-cleavage of 0.11. Work on A39C U12G yielded a self-cleavage of 0.11. For A39C U18A, the self-cleavage was 0.93. Variant A39C U18C has a self-cleavage of 0.96. A39C U18G showed a self-cleavage of 0.83. For A39C U24A, the self-cleavage was 0.05. Work on A39C U24C yielded a self-cleavage of 0.06. With A39C U24G the self-cleavage was 0.03. For A39C U37A, the self-cleavage was 0.92. For A39C U37C, the self-cleavage was 1.02. Work on A39C U37G yielded a self-cleavage of 0.98. A39C U43A gave a self-cleavage of 0.33. With A39C U43C the self-cleavage was 0.16. Work on A39C U43G yielded a self-cleavage of 0.16. In the case of A39G, the self-cleavage is reported as 1. A39G A7C showed a self-cleavage of 0.04. For A39G A7G, the self-cleavage was 0.31. Work on A39G A7U yielded a self-cleavage of 0.08. Work on A39G A8C yielded a self-cleavage of 0.08. A39G A8G gave a self-cleavage of 0.35. Variant A39G A8U has a self-cleavage of 0.17. In the case of A39G A40C, the self-cleavage is reported as 0.05. Work on A39G A40G yielded a self-cleavage of 0.36. For A39G A40U, the self-cleavage was 0.16. Work on A39G A41C yielded a self-cleavage of 0.6. With A39G A41G the self-cleavage was 0.46. A39G A41U gave a self-cleavage of 0.95. In the case of A39G A46C, the self-cleavage is reported as 0.05. A39G A46G gave a self-cleavage of 0.06. A39G A46U showed a self-cleavage of 0.09. For A39G C9A, the self-cleavage was 0.39. With A39G C9G the self-cleavage was 0.66. A39G C9U showed a self-cleavage of 0.73. Work on A39G C11A yielded a self-cleavage of 0.62. With A39G C11G the self-cleavage was 0.51. A39G C11U showed a self-cleavage of 0.93. In the case of A39G C14A, the self-cleavage is reported as 0.08. A39G C14G gave a self-cleavage of 0.12. Work on A39G C14U yielded a self-cleavage of 0.11. In the case of A39G C15A, the self-cleavage is reported as 0.41. A39G C15G showed a self-cleavage of 0.31. Work on A39G C15U yielded a self-cleavage of 0.21. In the case of A39G C20A, the self-cleavage is reported as 0.91. Work on A39G C20G yielded a self-cleavage of 0.13. Variant A39G C20U has a self-cleavage of 0.96. In the case of A39G C21A, the self-cleavage is reported as 0.55. Variant A39G C21G has a self-cleavage of 0.08. A39G C21U gave a self-cleavage of 1.01. Variant A39G C25A has a self-cleavage of 0.07. With A39G C25G the self-cleavage was 0.07. A39G C25U gave a self-cleavage of 0.53. With A39G C26A the self-cleavage was 0.06. With A39G C26G the self-cleavage was 0.25. Variant A39G C26U has a self-cleavage of 0.55. A39G C27A showed a self-cleavage of 0.09. With A39G C27G the self-cleavage was 0.07. Variant A39G C27U has a self-cleavage of 0.11.
